Data set [1] can be described thus: Cytotoxicity against african green monkey Vero cells assessed as reduction in cell viability incubated for 72 hrs by MTT assay. It is filed as toxicity, cell-based. Conditions: chlorocebus sabaeus. In a few lines:
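Vero (ATCC CCL-81) cells seeded at ~10^3 per well, 37 °C, 5% CO2. After 24 h, compound added at 100–12.5 μg/mL for 72 h. MTT then given for 4 h at 37 °C, formazan dissolved in DMSO, absorbance read at 540 nm. CC50 taken as the concentration giving 50% viability loss; doxorubicin as positive control; triplicate.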
Background: Tetrazolium dyes change colour on reduction, which living cells bring about.

A further data set deals with Klebsiella pneumoniae. Kind of data set: Antibacterial activity against Klebsiella pneumoniae BAA-1705 assessed as reduction in bacterial growth. It is filed as functional. In a few lines:
(§1)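 CLSI broth microdilution in cation-supplemented Mueller–Hinton broth II; overnight starter cultures (37 °C, shaking, 18–24 h) adjusted by OD600 to ~10^6 CFU/mL. Compounds dosed from DMSO stocks (10 mg/mL stock) as two-fold dilutions, 64–0.5 mg/L. Plates held 37 °C, 18–24 h. MIC = lowest concentration without visible growth. Three independent runs, each in duplicate.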

The subject of a further data set is Acinetobacter baumannii. As to the kind of experiment: Antibacterial activity against Acinetobacter baumannii BAA-1605 assessed as reduction in bacterial growth. The data set is classed as functional. In a few lines: as §1
Data set [2] deals with Staphylococcus aureus. As to the kind of experiment: Antibacterial activity against Staphylococcus aureus ATCC 29213 assessed as reduction in bacterial growth. The data set is classed as functional. In a few lines:
as §1

The next data set relates to Pseudomonas aeruginosa. As to the kind of experiment: Antibacterial activity against Pseudomonas aeruginosa ATCC 27853 assessed as reduction in bacterial growth. It is filed as functional. The method, boiled down:
as §1

The subject of a further data set is Escherichia coli. Kind of data set: Antibacterial activity against Escherichia coli ATCC 25922 assessed as reduction in bacterial growth. The data set is classed as functional. The method, boiled down:
as §1

Data set [3] has as its system Enterococcus faecium. As to the kind of experiment: Antibacterial activity against vancomycin-resistant Enterococcus faecium NR 31909 assessed as inhibition of bacterial growth.
Data set [4] concerns Enterococcus faecalis. As to the kind of experiment: Antibacterial activity against vancomycin-susceptible Enterococcus faecalis NR 31884 assessed as inhibition of bacterial growth incubated for 18 to 24 hrs by broth microdilution assay. The data set is classed as functional. The following applies: time 18-24 hrs. The method, boiled down:
as §1

For data set [5], the system named is Enterococcus faecium. Kind of data set: Antibacterial activity against vancomycin-resistant Enterococcus faecium NR 31903 assessed as inhibition of bacterial growth.
Data set [6] relates to Enterococcus faecalis. As to the kind of experiment: Antibacterial activity against vancomycin-susceptible Enterococcus faecalis NR 31888 assessed as inhibition of bacterial growth incubated for 18 to 24 hrs by broth microdilution assay. It is filed as functional. The following applies: time 18-24 hrs. In a few lines:
as §1
In general terms: In broth dilution the organism is exposed to a series of concentrations in liquid medium.

Data set [7] deals with Enterococcus faecalis. Kind of data set: Antibacterial activity against vancomycin-susceptible Enterococcus faecalis NR 31887 assessed as inhibition of bacterial growth incubated for 18 to 24 hrs by broth microdilution assay. It is filed as functional. The following applies: time 18-24 hrs. In a few lines: as §1
The test system of data set [8] is Enterococcus faecalis. As to the kind of experiment: Antibacterial activity against vancomycin-susceptible Enterococcus faecalis NR 31885 assessed as inhibition of bacterial growth incubated for 18 to 24 hrs by broth microdilution assay. The data set is classed as functional. Conditions: time 18-24 hrs. The method, boiled down:
as §1

Data set [9] deals with Enterococcus faecalis. Kind of data set: Antibacterial activity against vancomycin-susceptible Enterococcus faecalis NR 31886 assessed as inhibition of bacterial growth incubated for 18 to 24 hrs by broth microdilution assay. It is filed as functional. Conditions: time 18-24 hrs. In a few lines:
as §1

The test system of data set [10] is Enterococcus faecium. As to the kind of experiment: Antibacterial activity against vancomycin-resistant Enterococcus faecium NR 31912 assessed as inhibition of bacterial growth.
Data set [11] relates to Staphylococcus aureus. As to the kind of experiment: Antibacterial activity against vancomycin-resistant Staphylococcus aureus VRS 12 assessed as reduction in bacterial growth. It is filed as functional. The method, boiled down:
(§2)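 CLSI broth microdilution in cation-supplemented Mueller–Hinton broth II. Starter cultures were grown overnight at 37 °C with shaking from a single MHA colony, then diluted by OD600 to ~10^6 CFU/mL. Compounds came from 10 mg/mL DMSO stocks and were tested two-fold from 64 to 0.5 mg/L. Plates were incubated 37 °C for 18–24 h. MIC was taken as the lowest concentration with no visible growth. Three independent runs, each in duplicate.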

In data set [12] the test system is Staphylococcus aureus. As to the kind of experiment: Antibacterial activity against vancomycin-resistant Staphylococcus aureus VRS 1 assessed as reduction in bacterial growth. The data set is classed as functional. The method, boiled down:
as §2

Data set [13] concerns Staphylococcus aureus. As to the kind of experiment: Antibacterial activity against vancomycin-resistant Staphylococcus aureus VRS 4 assessed as reduction in bacterial growth. It is filed as functional. The method, boiled down:
as §2

≈ marks a conversion by molar mass, not a printed value.

As a reminder, the CC50 is the concentration that lowers cell viability or growth by half. As for `COc1cccc2c1C(=O)c1c(O)c3c(c(O)c1C2=O)C[C@@](O)(C(=O)CO)C[C@@H]3O[C@H]1C[C@H](N)[C@H](O)[C@H](C)O1` [DOXORUBICIN], the cytotoxic concentration (CC50) at 72 h in data set [1] is 10 µg/mL (≈ 18.4 µM).

The MIC is the least concentration at which growth counts as inhibited. On to `O=C1N/C(=N\c2nc3ccccc3o2)S/C1=C\c1cccc([N+](=O)[O-])c1`, for which the MIC with Klebsiella pneumoniae, with Acinetobacter baumannii, in the data set with Staphylococcus aureus [2], with Pseudomonas aeruginosa and in the data set on Escherichia coli was more than 64 µg/mL throughout.

With `COc1ccc(/C=C2\S/C(=N/c3nc4ccccc4o3)NC2=O)cc1O`, the MIC with Klebsiella pneumoniae was more than 64 µg/mL; in the data set with Acinetobacter baumannii, more than 64 µg/mL; in the data set on Staphylococcus aureus [2] it was 4 µg/mL (≈ 10.9 µM); in the data set with Pseudomonas aeruginosa, more than 64 µg/mL; in the data set on Escherichia coli, more than 64 µg/mL.

For `O=C1N/C(=N\c2nc3ccccc3o2)S/C1=C\c1cccc(Cl)c1`, the MIC with Klebsiella pneumoniae is more than 64 µg/mL; in the data set with Acinetobacter baumannii, more than 64 µg/mL; in the data set with Staphylococcus aureus [2], 8 µg/mL (≈ 22.5 µM); in the data set on Pseudomonas aeruginosa, more than 64 µg/mL; with Escherichia coli, more than 64 µg/mL.

Turning to `O=C1N/C(=N\c2nc3ccccc3o2)S/C1=C\c1ccc(Br)cc1`, the MIC in the data set with Klebsiella pneumoniae is more than 64 µg/mL; in the data set on Acinetobacter baumannii it was more than 64 µg/mL; in the data set on Staphylococcus aureus [2] it was 32 µg/mL (≈ 79.9 µM); in the data set with Pseudomonas aeruginosa, more than 64 µg/mL; in the data set on Escherichia coli it was more than 64 µg/mL.

As to `CN(C)c1ccc(O)c2c1C[C@H]1C[C@H]3[C@H](N(C)C)C(O)=C(C(N)=O)C(=O)[C@@]3(O)C(O)=C1C2=O` [MINOCYCLINE], the MIC in the data set with Enterococcus faecium [3] stood at 8 µg/mL (≈ 17.5 µM); with Enterococcus faecalis [4], 0.5 µg/mL (≈ 1.09 µM); in the data set with Enterococcus faecium [5], 8 µg/mL (≈ 17.5 µM); in the data set on Enterococcus faecalis [6], 0.5 µg/mL (≈ 1.09 µM); with Enterococcus faecalis [7], 8 µg/mL (≈ 17.5 µM); in the data set with Enterococcus faecalis [8] it was 0.5 µg/mL (≈ 1.09 µM). In addition, the MIC in the data set on Enterococcus faecalis [9] came to 0.5 µg/mL (≈ 1.09 µM); with Enterococcus faecium [10], 8 µg/mL (≈ 17.5 µM).

As for `O=C1N/C(=N\c2nc3ccccc3o2)S/C1=C\c1ccc(F)cc1`, the MIC in the data set with Klebsiella pneumoniae is more than 64 µg/mL; with Acinetobacter baumannii, more than 64 µg/mL; in the data set on Staphylococcus aureus [2], 8 µg/mL (≈ 23.6 µM); in the data set on Pseudomonas aeruginosa, more than 64 µg/mL; in the data set with Escherichia coli it was more than 64 µg/mL.

Take `CN[C@H](CC(C)C)C(=O)N[C@H]1C(=O)N[C@@H](CC(N)=O)C(=O)N[C@H]2C(=O)N[C@H]3C(=O)N[C@H](C(=O)N[C@H](C(=O)O)c4cc(O)cc(O)c4-c4cc3ccc4O)[C@H](O)c3ccc(c(Cl)c3)Oc3cc2cc(c3O[C@@H]2O[C@H](CO)[C@@H](O)[C@H](O)[C@H]2O[C@H]2C[C@](C)(N)[C@H](O)[C@H](C)O2)Oc2ccc(cc2Cl)[C@H]1O` [VANCOMYCIN]: the MIC in the data set with Staphylococcus aureus [11] was more than 64 µg/mL; in the data set with Staphylococcus aureus [12], more than 64 µg/mL; with Enterococcus faecalis [4], 2 µg/mL (≈ 1.38 µM); with Enterococcus faecalis [6] it was 2 µg/mL (≈ 1.38 µM); in the data set with Staphylococcus aureus [13], more than 64 µg/mL; in the data set on Enterococcus faecalis [7], 2 µg/mL (≈ 1.38 µM). Besides, the MIC in the data set with Enterococcus faecalis [8] and in the data set on Enterococcus faecalis [9] was 2 µg/mL (≈ 1.38 µM) throughout.

On to `O=C1N/C(=N\c2nc3ccccc3o2)S/C1=C\c1cccc(F)c1`, for which the MIC was more than 64 µg/mL in the data set with Klebsiella pneumoniae; more than 64 µg/mL in the data set on Acinetobacter baumannii; 8 µg/mL (≈ 23.6 µM) in the data set with Staphylococcus aureus [2]; more than 64 µg/mL with Pseudomonas aeruginosa; more than 64 µg/mL in the data set on Escherichia coli.

Consider `COc1cccc(/C=C2\S/C(=N/c3nc4ccccc4o3)NC2=O)c1`, for which the MIC in the data set on Klebsiella pneumoniae, in the data set with Acinetobacter baumannii, with Staphylococcus aureus [2], in the data set with Pseudomonas aeruginosa and with Escherichia coli was more than 64 µg/mL in each case.

`O=C1N/C(=N\c2nc3ccccc3o2)S/C1=C\c1ccccc1F`: the MIC in the data set with Klebsiella pneumoniae is more than 64 µg/mL; in the data set with Acinetobacter baumannii it was more than 64 µg/mL; in the data set on Staphylococcus aureus [2], 16 µg/mL (≈ 47.1 µM); with Pseudomonas aeruginosa, more than 64 µg/mL; in the data set on Escherichia coli, more than 64 µg/mL.

On to `O=C1N/C(=N\c2nc3ccccc3o2)S/C1=C\c1ccco1`, for which the MIC in the data set with Klebsiella pneumoniae was more than 64 µg/mL; in the data set with Acinetobacter baumannii, more than 64 µg/mL; in the data set on Staphylococcus aureus [2], 8 µg/mL (≈ 25.7 µM); in the data set with Pseudomonas aeruginosa, more than 64 µg/mL; with Escherichia coli, more than 64 µg/mL.

For `O=C1N/C(=N\c2nc3ccccc3o2)S/C1=C\c1ccc([N+](=O)[O-])cc1`, the MIC in the data set on Klebsiella pneumoniae, with Acinetobacter baumannii, in the data set with Staphylococcus aureus [2], in the data set on Pseudomonas aeruginosa and in the data set with Escherichia coli was more than 64 µg/mL throughout.

For the origin of these results see ChEMBL document CHEMBL5329174, “Discovery of benzoxazole-thiazolidinone hybrids as promising antibacterial agents against Staphylococcus aureus and Enterococcus species” (RSC Med Chem, 2023).
